High-throughput results as filed in PubChem BioAssay.
The list is not random: actives were taken first. Their share in the collection is about 5.9%.
Pyk2 oligo antag: blocks oligomerization of human Pyk2 in cells | Q14289 | Q293 cells, Pyk2 FERM NanoBiT luminescence; hits give low values | z-score (the deposit names both 25 µM and 10 µM) | hit rate 0.83% among 99,000;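 active = Z-score of -3 or lower, scaled per plate to the spread of control and sample wells; inactive = z-score above -3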;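 note: negative z-score means lost luminescence so less FERM oligomerization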
HIV Rev-RRE inh: HIV Rev-RRE protein-RNA interaction inhibition; P05866; Rev peptide-RRE RNA binding, FRET; inhibition, % at 8 µM; hit rate 0.79% among 97,000; AID 704;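 active = inhibition above the screen-wide mean plus 3 SD, cut at about 35% in these data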;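 note: 0% = median DMSO wells and 100% = median Neomycin B control wells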
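assay system = Cy5-tagged RRE RNA duplex with fluorescein-tagged Rev peptide | incubation = 5 + 15 min at 25 °C | also added = labelled Rev peptide | measure = % inhibition of FRET ratio versus controls | benchmarks = DMSO wells as 0% and neomycin B wells as 100% inhibition | measured by = FRET fluorescence readout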
Measles CPE: protection of cells from measles virus. protection (pct of control), % at 4 µM. Measles virus-infected cells, CPE protection, absorbance. hit rate 1.5% among 140,000. AID 841; in the data active = protection mostly above about 24%, no sharp cut-off; inactive = mostly below about 26%
DAT uptake mod: modulates human dopamine transporter uptake under cocaine; LLC-PK1 hDAT cells, [14C]-dopamine uptake with cocaine IC80; actives deviate in either direction; Q01959; B-score at 10 µM; hit rate 1.3% among 110,000;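 active = Z score or B-score, a plate-position-corrected score, falls beyond the plate's 99.7% confidence bounds, in either direction; inactive = both scores lie inside the 99.7% bounds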;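 note: scored against the spread of the other compound wells on the same plate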
Phagocyt inh: blocks phagocytosis by macrophages | J774A.1 macrophage IgG-bead phagocytosis, imaging | inhibition, % at 5 µM | AID 1029 | hit rate 0.07% among 110,000;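 active = inhibition above the mean of the plate negative controls plus 5 SD, cut at about 13% in these data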;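 note: phagocytic index as fraction of beads internalized from green versus red external bead signal; plate controls were DMSO negative control for no effect and cytochalasin-D positive control for full effect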
Cav3 T inh: human Cav3.2 channel inhibition, primary screen; O95180; Cav3.2-expressing cells, Fluo-4 calcium fluorescence FDSS; hits give low values; B-score at 10 µM; hit rate 4% among 100,000;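 active = single-dose well whose peak fluorescence ratio is a statistical outlier from its plate by either plate-standardised score or position-corrected B-score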
Numbers without * were called inactive; · = no result given; [ ] = remark or other dose.

SMILES	Pyk2 oligo antag	HIV Rev-RRE inh	Measles CPE	DAT uptake mod	Phagocyt inh	Cav3 T inh
CCOC(=O)c1ccc(-n2c(O)c(/C=N/NC(=O)C3COc4ccccc4O3)c3ccccc3c2=O)cc1 (configuration not stated)	-1.95	·	23.5	·	-6.7	·
CCCCCCCn1c(=N)n(CC(=O)c2ccco2)c2ccccc21	1.27	0.5	8.7	-0.39	·	-2.59*
Cc1cccc(N(CC(=O)NCc2ccc3c(c2)OCO3)C(=O)CCC(=O)Nc2ccccn2)c1	-2.05	8.7	3.8	0.131	·	·
CCn1cc(/C=N/NC(=O)c2ccc3c(c2)OCO3)c(C)n1	-0.32	3.5	4.8	1.01	·	0.0903
NC(=O)C1CCN(CC(=O)Nc2ccccn2)CC1	0.06	11.2	6.2	·	3.7	-0.238
O=c1oc(-c2ccccc2NS(=O)(=O)c2ccc3ccccc3c2)nc2ccccc12	-2.63	·	38.8	·	-8.5	·
COc1ccc(-c2n[nH]c3c2C(c2ccc(OC)c(OC)c2)N(c2ccccc2)C3=O)cc1 (configuration not stated)	-3.03*	18.3	17.6	0.678	-0.8	-5.6*
CC(=O)c1ccccc1OCCn1nnc(-c2ccc(C)cc2)n1	-2.21	17.7	2.6	0.487	·	-5.11*
COCCCN1C(=O)c2[nH]nc(-c3ccccc3O)c2C1c1ccc(Cl)cc1 (configuration not stated)	-2.22	1.5	10.2	-0.237	-0.1	-2.91
CC(C)NC(=O)CSCc1c(F)cccc1Cl	-0.08	-2.5	6.9	0.0318	·	0.847
CCOC(=O)c1cc([N+](=O)[O-])c([N+](=O)[O-])cc1NC(C)=O	0.54	·	0.0	·	1.1	·
O=C(O)c1ccc(CSc2nc(-c3ccccc3)cc(C(F)(F)F)n2)cc1	·	·	33.7*	·	·	·
Cc1ccc(C2CC(c3cccs3)=NN2C(=O)c2ccc(Br)o2)cc1 (configuration not stated)	-1.39	24.9	20.5	-0.631	2.1	-4.04*
O=C(Nc1ccccc1)N1CCc2scc[n+]2-c2ccccc21	·	·	3.2	·	-1.5	·
O=C(CSc1nnc(Cc2cccs2)n1-c1ccccc1)Nc1ccc2c(c1)OCCO2	-0.56	3.2	17.8	2.28	-2.1	-4.84*
COc1ccc(CCNC(=O)COC(=O)c2ccco2)cc1OC	0.56	3.5	39.0*	-0.747	-1.2	-0.00561
CCCCNC(=S)N/N=C/c1ccc(OCC(=O)Nc2c(C)cc(C)cc2C)c(OC)c1	·	·	9.0	·	·	·
CCOc1nc(SCCOc2ccc(C)cc2)nc(N(C)C)n1	-0.94	13.8	14.6	-0.396	·	-6.45*
COc1ccc(C(=O)NCCn2cc(SCC(=O)Nc3cc(C)on3)c3ccccc32)cc1OC	0.27	3.1	4.8	-0.133	·	-0.547
Cc1nn(-c2ccccc2)c(C)c1/C=N/NC(=O)c1ccccc1NS(=O)(=O)c1cccs1	·	·	3.1	·	-9.2	·
CCOc1ccc(-c2n[nH]c(C)c2Oc2ccc(OC)cc2)c(O)c1	-3.09*	7.0	17.7	-0.338	-1.7	0.236
CC(C)COC(=O)n1c(=O)oc2cc(S(=O)(=O)N3CCCCC3)ccc21	-3.45*	3.7	22.5	-0.769	-1.0	-1.1
CC(C)(C)c1ccc(C(=O)CCCSC2=C(C#N)C(c3ccco3)C3=C(CCCC3=O)N2)cc1 (configuration not stated)	0.98	-3.6	1.5	2.16	1.9	-4.31*
Cc1ccc(S(=O)(=O)Nc2cccc(NC(=O)CN3CCCCC3)c2)cc1	0.65	0.6	63.2*	-1.18	-0.9	0.696
Cc1ccc(-n2nnnc2SCC(=O)Nc2ncc(Cc3ccccc3Cl)s2)cc1	·	·	28.1	·	-3.4	·
SMILES	Pyk2 oligo antag	HIV Rev-RRE inh	Measles CPE	DAT uptake mod	Phagocyt inh	Cav3 T inh
O=C(Cn1c(=O)n(Cc2ccco2)c(=O)c2c3c(sc21)CCCC3)Nc1ccccc1	-0.2	5.9	17.5	-0.0231	·	-4.24
CCN(CC)S(=O)(=O)c1ccc(NS(=O)(=O)c2ccc(C)c(C)c2)cc1	-1.85	6.7	2.8	1.02	0.8	-4.35*
Cc1ccc(C(=O)NCCSc2c(C)[nH]c3ccccc23)cc1[N+](=O)[O-]	·	·	20.8	-0.324	·	-6.87*
CCOc1ccccc1N1C(=O)c2ccc(C(=O)Nc3cccnc3)cc2C1=O	·	6.4	18.7	-0.039	0.8	-2.94*
Cc1ccc2c(CC(=O)NCC3COc4ccccc4O3)coc2c1 (configuration not stated)	1.07	·	6.7	0.789	-0.7	-6.6*
Cc1ccc(OCCN2CCN(CC(O)Cn3c4ccccc4c4ccccc43)CC2)cc1 (configuration not stated)	·	·	20.4	·	11.5	·
CCN(CC)C(C(=O)Nc1ccc(C(C)C)cc1)c1ccc2c(c1)OCO2 (configuration not stated)	-1.22	14.4	4.0	-0.0217	-2.1	-4.86*
Cc1ccc(N2CC3=C(C2=O)C(c2ccccc2)NC(=O)N3C)cc1 (configuration not stated)	0.28	4.7	37.9	-1.51*	-1.3	-0.152
C=CCn1c(SCC(N)=O)nnc1-c1cc(Br)ccc1O	0.3	2.4	51.2	-0.15	1.7	0.878
COC(=O)[C@@H]1[C@@H](C#N)C2(c3ccccc3-c3ccccc32)N(c2ccc(Cl)cc2)N1C#N	-0.58	14.9	4.5	0.792	·	-0.184
COc1ccc(/C=N/NC(=O)C(C)n2cnc3ccccc3c2=O)cc1 (configuration not stated)	·	·	20.8	·	-11.5	·
CC(=O)NS(=O)(=O)c1ccc(NC(=O)c2ccc3c(c2)C(=O)N(CCC(C)C)C3=O)cc1	·	·	19.5	·	-3.3	·
CCOC(=O)c1ccccc1NC1c2ccccc2C(=O)N1C1CCN(C(=O)OCC)CC1 (configuration not stated)	·	-3.8	2.3	0.628	-0.5	-5.78*
CCN1c2ccccc2NC2C1C(C(C)=O)C(=O)N2c1ccc(Cl)cc1 (configuration not stated)	-0.46	49.5*	6.6	-0.605	0.0	-2.25
COc1ccc(NC(=O)COc2ccc(C(=O)NC3CCCc4ccccc43)cc2OC)cc1 (configuration not stated)	·	·	13.0	·	9.2	·
COc1ccc(-c2nnc(SCC(=O)c3ccc(C)o3)o2)cc1	1.59	0.0	12.1	-1.68	·	0.158
COc1ccc(-c2c(C)n([O-])c(C)c(-c3ccccc3)[n+]2=O)cc1OC	0.82	4.4	88.9*	-0.174	-4.1	0.984
O=C(CN1C(=O)c2ccccc2C1=O)Nc1cccc([N+](=O)[O-])c1	·	·	1.7	·	4.1	·
Cc1ccc(Cc2cnc(NC(=O)c3ccco3)s2)cc1	-1.2	10.4	15.7	0.224	·	-0.136
CCOc1ccc(NC(=O)c2ccco2)c([N+](=O)[O-])c1	·	·	5.5	·	-15.6	·
Cc1ccc(C(=O)NCCSCc2ccccc2)cc1[N+](=O)[O-]	·	·	25.1	·	-6.9	·
CC(C)N(C(=O)CSc1nnc(-c2cc3ccccc3cc2O)n1Cc1ccco1)C(C)C	0.17	-4.4	5.7	0.169	-5.0	-6.63*
